# Runt-CBFb FRET: blocks binding of human RUNX1 Runt domain to CBFb; Q01196+Q13951; Cerulean-Runt/Venus-CBFb FRET ratio 530/480, 1 h; inhibition, % at 20 µM; actives 0.46% (n = 220,000); AID 1496;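 active means inhibition over about 50% at 20 µM in the single-dose screen, limit read from the data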
#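 Assay system: Cerulean-Runt domain fusion protein, energy donor; Signal: fluorescence energy transfer, 422 nm excitation, 530/480 nm emission; Timing: 1 h compound exposure, room temperature; Control set: unlabeled CBFb; Medium: Tris buffer pH 7.5 with salts and BSA; Compound: single test concentration of 20 µM, 1% DMSO final; Probe or stimulus: Venus-CBFb 100 nM.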
# Hck Nef HTS: inhibitors of human Hck kinase activated by Nef | actives 0.68% (n = 220,000) | P08631 | Recombinant Hck-YEEI plus Nef, Z-Lyte FRET kinase assay | inhibition, % at 20 µM | AID 463187;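 active means Hck-Nef kinase inhibition above about 50%, limit read from the data; inactive means inhibition below that limit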
# Target sequence (P08631 whole entry, looked up): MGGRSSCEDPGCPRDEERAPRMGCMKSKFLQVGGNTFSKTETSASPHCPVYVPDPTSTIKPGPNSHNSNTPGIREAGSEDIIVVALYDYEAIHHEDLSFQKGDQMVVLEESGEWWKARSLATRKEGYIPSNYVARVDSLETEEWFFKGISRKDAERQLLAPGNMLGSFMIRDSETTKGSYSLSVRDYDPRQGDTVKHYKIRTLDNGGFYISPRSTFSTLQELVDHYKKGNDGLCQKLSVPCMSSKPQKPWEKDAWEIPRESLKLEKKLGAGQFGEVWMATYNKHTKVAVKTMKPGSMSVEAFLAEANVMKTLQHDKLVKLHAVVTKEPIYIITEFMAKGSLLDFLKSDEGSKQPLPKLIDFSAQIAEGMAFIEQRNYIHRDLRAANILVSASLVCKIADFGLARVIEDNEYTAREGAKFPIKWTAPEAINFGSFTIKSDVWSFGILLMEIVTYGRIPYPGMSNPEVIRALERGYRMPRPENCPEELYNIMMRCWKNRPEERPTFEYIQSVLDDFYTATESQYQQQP
# Runt-SMMHC FRET: inhibitors of human RUNX1 Runt domain binding to CBFb-SMMHC; Q01196+Q13951; Cerulean-Runt/Venus-CBFb-SMMHC FRET ratio 530/480, 1 h; inhibition, % at 20 µM; actives 0.74% (n = 220,000); AID 1434;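 active means mean inhibition across duplicate retests at 20 µM reaching about 50%, limit read from the data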;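 further: inhibitors lower the FRET ratio by blocking Runt binding to CBFb-SMMHC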
# CaV13 ICDI inh: Disruptors of the CACNA1D IQ motif to Ca2+-dependent inactivation inhibitor domain association, primary screening, Förster resonance energy transfer in intact living …. HEK cells, CFP/YFP FRET ICDI-IQ, plate reader, 10 min; percent FRET-ratio fall versus neutral wells. inhibition, % at 12.3 µM. actives 0.098% (n = 340,000);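 active means mean replicate inhibition of at least 30% and at least 1% of replicates passing that level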
# RanGTP-Imp inh: disruptors of Ran-importin-beta complex formation – biochemical, FRET, CFP-Ran, YFP-importin-beta, homogeneous, primary screen | cell-free CFP-Ran/YFP-importin-beta FRET ratio | inhibition, % (no concentration beside the values) | actives 1.1% (n = 300,000);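 active means more than half of the replicate wells show a fall in the fluorescence ratio signal beyond about 16%, limit read from the data, passing the limit was not always enough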
# YIC FRET counter: counter-screen: alters YIC FRET probe signal; shares compounds with RanGTP-Imp inh; Purified YIC probe, intramolecular FRET ratio YFP/CFP; IC50, µM; actives 40% (n = 1,000); AID 435026;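 active means fitted half-maximal inhibitory concentration no more than tenfold above the top dose tested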
# Hits are given with their value; . = inactive; ? = inconclusive; / = no result given. Rows were chosen to be rich in hits. Some 1.5% of all compounds tested hit in one or more screens of this group.
SMILES,Runt-CBFb FRET,Hck Nef HTS,Runt-SMMHC FRET,CaV13 ICDI inh,RanGTP-Imp inh,YIC FRET counter
CCOC(=O)c1cc(NC(=O)Nc2nccs2)c(C)nc1C,.,.,.,.,.,/
CCCCCn1c(=N)c(S(=O)(=O)c2ccc(Br)cc2)cc2c(=O)n3cccc(C)c3nc21,/,/,/,.,?,/
CC(=O)N1CCc2c(sc(NC(=O)CCS(=O)(=O)c3ccccc3)c2C(N)=O)C1,/,/,/,/,.,/
CCCOc1c(Br)cc(C(=O)OCC(=O)NC2CC2)cc1OC,/,/,/,.,.,/
O=C(CN1C(=O)CCC1=O)NCC12CC3CC(CC(C3)C1)C2,.,.,.,.,.,/
N#Cc1c2ncn(CC(=O)c3ccc(Br)cc3)c(=O)c2c2n1CCC2,.,.,.,.,16.1,.
CCN(CCC(=O)Nc1cc(OC)cc(OC)c1)Cc1ccccc1,.,.,.,.,.,/
CCCNC(=O)c1[nH]c(C)c(C(=O)OCC)c1C,.,.,.,/,.,/
CCOc1ccc(OCc2ccc(C(=O)N(CC)CC)cc2)cc1,.,.,.,.,21,.
OCCN1CCN(c2nc(-c3ccccc3)c3cc(Cl)ccc3n2)CC1,/,.,52,.,18,24
CCN(CC)CCCNC(=S)N(Cc1cccs1)Cc1cc2cc3c(cc2[nH]c1=O)OCCO3,.,.,.,.,22.1,.
CNC(=S)Nc1ccc(C(N)=O)cc1,.,.,.,.,27,.
Cc1ccc2cc(C#N)c(N3CCCC3)nc2c1C,.,.,53,.,26,5.3
S=c1[nH]c2cc3ccccc3cc2[nH]1,.,.,.,.,.,/
CC(=O)N1CCC(N(CCN2CCOCC2)C(=O)Nc2ccc(Cl)c(Cl)c2)CC1,/,.,/,.,19.3,.
CCOC(=O)c1ccccc1NC(=O)COC(=O)C(CCSC)NC(=O)COc1ccccc1 (stereo unspecified),/,/,/,/,24,.
Cc1ccc(C(=O)Nc2cccc(C(F)(F)F)c2)cc1NC(=O)c1nccn1C,.,.,.,.,.,/
CN(CCOc1ccccc1)CC(=O)Nc1ccc(Cl)cc1[N+](=O)[O-],.,.,.,.,35,.
Cc1ccc(C(=O)NCCNC(=O)COc2ccc(Cl)cc2)cn1,/,/,/,.,.,/
OC[C@H]1O[C@@H](Oc2ccc3cc(Br)ccc3c2)[C@H](O)[C@@H](O)[C@H]1O,/,/,/,.,/,/
C/C(=N\NC(=O)COc1ccc2ccccc2c1)c1cccs1,/,/,/,.,.,/
COC(=O)c1cccc(NC(=O)c2cccc(-n3cnnn3)c2)c1,/,/,/,.,/,/
Nc1ccc(Cl)c(-c2nc3ncccc3o2)c1,.,.,.,/,.,/
CC1(C)CNC(=O)C=C(c2ccccc2)C1,.,.,.,.,22.9,.
CCc1c(C)c2ccc(O)c(CN3CCCC3)c2oc1=O,/,/,/,.,.,/
SMILES,Runt-CBFb FRET,Hck Nef HTS,Runt-SMMHC FRET,CaV13 ICDI inh,RanGTP-Imp inh,YIC FRET counter
COc1ccccc1NC(=O)c1cc2ccccc2nc1C,.,.,.,.,22.6,.
S=c1[nH]c2ccc3ccccc3c2[nH]1,.,.,.,.,17,.
O=C(Cc1ccc(Cl)cc1)Nc1ccc(-c2nnc(-c3ccco3)o2)cc1,.,.,.,.,.,/
CC(=O)[C@@H]1[C@@H](C)N(Cc2ccccc2)C(=O)N[C@H]1c1cccc(C(F)(F)F)c1,.,.,.,/,20,.
O=C(O)c1cn(Cc2cccnc2)c(=O)c2ccccc12,.,.,.,/,18,.
CC(C)Cc1nn2c(N)c(/C=C3\C=Nc4ccccc43)c(=O)nc2s1,.,.,.,.,25,.
COc1cccc(NC(=O)CN(C)C(=O)CCCNC(=O)c2ccc(Cl)cc2)c1,/,/,/,.,/,/
CCN1CCc2c(sc(NC(=O)c3ccc(S(=O)(=O)N4CCOCC4)cc3)c2C(=O)OC)C1,.,.,.,/,.,/
CCc1c(C)c(C#N)c2nc3ccccc3n2c1NCCN(C)C,.,.,.,.,?,/
Cc1csc(N/N=C/c2ccc(O)c([N+](=O)[O-])c2)n1,.,.,.,.,.,/
Cc1ccc(S(=O)(=O)CC(=O)N(CCCN(C)C)c2nc3ccc(C)cc3s2)cc1,/,/,/,.,21,.
Cn1c(N/N=C/c2cc3ccccc3nc2Cl)nc2ccccc21,.,.,.,.,17,.
CC(=O)N1CCc2c(sc(NC(=O)Cc3ccccc3)c2C#N)C1,/,/,/,.,.,/
CCc1ccc(CNc2ccc3c(c2)ncn3C(C)(C)C)cc1,/,/,/,.,18,.
COc1cc(OC)c(/C=N/NC(=O)c2ccncc2)cc1Br,/,.,.,.,.,/
CCCc1cc2c(=O)c(-c3ccc4c(c3)OCCO4)coc2cc1OS(C)(=O)=O,.,.,.,.,.,/
O=C(N/N=C/c1cn(CCOc2ccccc2)c2ccccc12)c1ccncc1,.,.,.,.,.,/
CCCS(=O)(=O)N1CCCC(C(=O)NCCCN(CC)c2cccc(C)c2)C1 (stereo unspecified),.,.,.,/,.,/
Oc1ccc(/C=N/Nc2cc(N3CCOCC3)nc(N3CCOCC3)n2)cc1,/,.,/,.,22.2,.
COC(=O)c1cc(C(=O)OC)[nH]n1,.,.,.,.,20.0,.
Cc1ccc(C2C(C#N)=C(N)N(c3cccnc3)C3=C2C(=O)CCC3)c(C)c1 (stereo unspecified),.,.,.,.,30,.
COC(=O)c1cccnc1NC(=S)NNC(=O)c1ccccc1,.,.,.,.,27,.
CCCc1noc(-c2cccc([N+](=O)[O-])c2)n1,.,.,.,.,24.4,.
Cc1nc2nc(CCNS(=O)(=O)c3ccc(Cl)cc3)cn2nc1C,/,/,/,.,18,32
Cc1csc2ncnc(NC3CCN(Cc4ccccc4)CC3)c12,.,.,.,.,19,.
SMILES,Runt-CBFb FRET,Hck Nef HTS,Runt-SMMHC FRET,CaV13 ICDI inh,RanGTP-Imp inh,YIC FRET counter
O=C(O)C1C2CCC(C2)C1C(=O)NCCc1ccc(F)cc1 (stereo unspecified),/,/,/,.,21.0,.
Cc1ccc(NC(=O)COC(=O)Cc2ccsc2)c(C)c1,.,.,.,.,18.7,.
Cc1ccc2nc(-c3sc4nc(C)ccc4c3N)[nH]c2c1,.,.,.,.,.,/
CC(=NNc1ccc2ccccc2n1)c1ccccn1,/,/,/,.,/,/
CC1(C)CC(=O)C=C(NNC(=O)C2CCCCC2)C1,.,.,.,.,19,.
CC1NC(=O)c2cccnc2-n2c1nc1cc(F)ccc1c2=O (stereo unspecified),/,/,/,.,/,/
CCc1ccc(CNc2ccc3c(c2)ncn3CC)cc1,/,/,/,.,17,.

# Compound activity from PubChem.
